According to ChEMBL document CHEMBL4261567, “Phenylethynyl-substituted Heterocycles Inhibit Cyclin D1 and Induce the Expression of Cyclin-dependent Kinase Inhibitor p21Wif1/Cip1 in Colorectal Cancer Cells” (Medchemcomm, 2018):

Key:
Format in all cases: functional
Settings in all cases: 96 h
LS174T [1] = test: Antiproliferative activity against human LS174T cells assessed as inhibition of cell proliferation at 10 uM after 4 days by Vi-Cell cell viability analyzer based method relative to control
Outline: (§1)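 Cells (colon LS174T, HT-29, Caco2; lung epithelial BEAS-2B; fibroblast HEL 299) were kept in RPMI or DMEM with 5% or 10% FBS plus 1% penicillin/streptomycin. 3 × 10^4 cells per well were exposed to DMSO or compound. After 4 days, cell number and viability were counted on a Vi-Cell analyzer. Results are given as percent inhibition of proliferation at the stated concentration.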

LS174T [2] = test: Antiproliferative activity against human LS174T cells assessed as inhibition of cell proliferation at 1 uM after 4 days by Vi-Cell cell viability analyzer based method relative to control; outline: as §1
LS174T [3] = test: Antiproliferative activity against human LS174T cells assessed as inhibition of cell proliferation at 100 nM after 4 days by Vi-Cell cell viability analyzer based method relative to control; outline: as §1

SMILES | inhibition at 10 µM (LS174T [1]) [%] | inhibition at 1 µM (LS174T [2]) [%] | inhibition at 0.1 µM (LS174T [3]) [%]
Fc1cccc(F)c1C#Cc1ccc2cn[nH]c2c1 | 97 | 81.5 | –
Fc1cccc(F)c1C#Cc1ccc(-n2cccc2)nc1 | 95.3 | 80.5 | 0
Fc1cccc(F)c1C#Cc1cnc2ccccc2c1 | 90.4 | 41.7 | 0
Nc1ccnc2ccc(C#Cc3c(F)cccc3F)cc12 | 93.9 | 66.2 | 0
Fc1cccc(F)c1C#Cc1ccc(N2CCOCC2)cc1 | 32.1 | 13 | –
CN(C)c1ccc(C#Cc2c(F)cccc2F)nc1 | 85.2 | 68.9 | 15.1
Fc1cccc(F)c1C#Cc1nccc2ccccc12 | 96.7 | 35.4 | –
Cn1ncc2cc(C#Cc3c(F)cccc3F)ccc21 | 94.6 | 58.4 | 0
CN(C)c1cnc(C#Cc2c(F)cccc2F)cn1 | 91.6 | 22.9 | –
Fc1cccc(F)c1C#Cc1ccnc2cc(Cl)ccc12 | 74.3 | 36 | –
Fc1cccc(F)c1C#Cc1ccc2cnccc2c1 | 82.4 | 11.6 | –
Fc1ccc2ccnc(C#Cc3c(F)cccc3F)c2c1 | 96.2 | 71.1 | 0
Fc1cccc(F)c1C#Cc1ccc2nc(Cl)ccc2c1 | 63.3 | 21.2 | –
Fc1cccc(F)c1C#Cc1cnc(Cl)c2ccccc12 | 94 | 48.1 | 0.8
Fc1cccc(F)c1C#Cc1ccnc2ccccc12 | 59 | 15.4 | –
CN(C)c1ccc(C#Cc2c(F)cccc2F)cn1 | 83.6 | 77.9 | 0
Nc1ccnc2cc(C#Cc3c(F)cccc3F)ccc12 | 97.7 | 23.6 | –
Fc1cccc(F)c1C#Cc1cccc2cnccc12 | 93.6 | 64.2 | –
Cc1ccc(C)n1-c1ccc(C#Cc2c(F)cccc2F)cc1 | 78.8 | 20.9 | –
Fc1cccc(F)c1C#Cc1cccc2ncccc12 | 94.7 | 43.1 | –
Fc1cccc(F)c1C#Cc1cccc2cccnc12 | 92.7 | 47.6 | –
Nc1ccc2ncc(C#Cc3c(F)cccc3F)cc2c1 | 9.2 | – | –
O=C1CCCCN1c1ccc(C#Cc2c(F)cccc2F)cc1 | 68.1 | 6.4 | –
Fc1cccc(F)c1C#Cc1ccc2c(Cl)ccnc2c1 | 70.8 | 23.1 | –
Cn1ccc2cc(C#Cc3c(F)cccc3F)ccc21 | 95.2 | 77.7 | 3
